A selection: hits, their analogues and other compounds. The true share with any hit is near 2.3%.
TRPC4 block: inhibitors of mouse TRPC4 channel, primary screen, Fluo4 calcium, HEK293 TRPC4beta/mu-opioid cells | Short transient receptor potential channel 4 (Mus musculus), Q9QUQ5 | DAMGO-evoked Fluo4 calcium flux; active compounds read low | B-score at 10 µM | 0.39% of 300,000 active;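 active = B-score over 3 SD under the library average, no early fluorescence shift, positive overall ratio signal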
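Assay system: HEK293 cells with stable TRPC4beta plus mu-opioid receptor expression; Probe or stimulus: DAMGO in two steps, submaximal then maximal; Dosing: single-point compound dosing; Measured by: Fluo4 calcium-dye fluorescence, kinetic read; Read-out basis: B score from integrated Fluo4 fluorescence ratio.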
TRPC6 inhibitor: mouse TRPC6 channel inhibitors, primary screen, cell-based, HEK293, membrane potential dye; Short transient receptor potential channel 6 (Mus musculus), Q61143; ACh-evoked depolarization; active compounds read low; B-score at 10 µM; 1.1% of 310,000 active;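 active = B-score under library mean minus 3 SD, initial fluorescence not abnormally high, positive integrated signal ratio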;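 note: B-score derived from integrated fluorescence ratio over the kinetic read; more negative B-score means stronger inhibition of depolarization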
Target sequence (Q61143 whole entry, looked up): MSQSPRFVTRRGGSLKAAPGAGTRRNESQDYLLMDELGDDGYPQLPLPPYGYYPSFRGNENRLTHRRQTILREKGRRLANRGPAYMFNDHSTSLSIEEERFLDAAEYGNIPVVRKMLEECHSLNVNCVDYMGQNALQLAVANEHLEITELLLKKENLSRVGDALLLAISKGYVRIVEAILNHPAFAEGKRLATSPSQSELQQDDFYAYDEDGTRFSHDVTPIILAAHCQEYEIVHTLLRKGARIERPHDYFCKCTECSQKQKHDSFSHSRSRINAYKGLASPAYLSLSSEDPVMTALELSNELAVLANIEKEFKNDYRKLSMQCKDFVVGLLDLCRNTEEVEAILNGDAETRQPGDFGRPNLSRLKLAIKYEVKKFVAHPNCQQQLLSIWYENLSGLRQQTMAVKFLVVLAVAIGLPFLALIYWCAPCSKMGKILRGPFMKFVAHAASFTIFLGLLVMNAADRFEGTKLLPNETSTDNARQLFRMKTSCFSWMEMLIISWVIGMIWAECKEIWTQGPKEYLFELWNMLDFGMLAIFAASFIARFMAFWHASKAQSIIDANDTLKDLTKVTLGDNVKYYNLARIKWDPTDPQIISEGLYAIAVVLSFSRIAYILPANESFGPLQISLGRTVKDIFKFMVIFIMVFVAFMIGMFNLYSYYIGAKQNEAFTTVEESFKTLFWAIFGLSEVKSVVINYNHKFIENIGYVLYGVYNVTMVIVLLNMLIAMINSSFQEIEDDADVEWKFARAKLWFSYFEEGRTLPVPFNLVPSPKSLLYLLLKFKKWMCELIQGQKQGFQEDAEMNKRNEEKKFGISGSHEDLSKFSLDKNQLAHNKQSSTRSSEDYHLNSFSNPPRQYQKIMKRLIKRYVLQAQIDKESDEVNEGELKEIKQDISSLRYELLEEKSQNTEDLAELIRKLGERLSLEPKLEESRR
TRPC4 agonist: activators of mouse TRPC4 channel, primary screen, Fluo4 calcium, HEK293 TRPC4beta/mu-opioid cells. AID 2237, 2010. 0.49% of 310,000 active. Fluo4 calcium fluorescence; active compounds read high. Short transient receptor potential channel 4 (Mus musculus), Q9QUQ5. B-score at 10 µM;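 active = B-score above 5 SD of library B-scores, and initial fluorescence ratio not above library mean plus 5 SD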;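 note: positive B-score marks a calcium rise read as TRPC4 activation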
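Assay system – TRPC4beta and mu-opioid receptor HEK293 stable cells · Measured by – Fluo4 fluorescence, kinetic · Schedule – dye loading 45 min room temperature, 110 s kinetic read · Read-out – B-scored integrated calcium fluorescence ratio · Controls – buffer and maximal DAMGO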
TRPC4 potent: positive allosteric modulators of TRPC4, primary screen, cell-based, mouse TRPC4beta, HEK293 mu-opioid, Fluo-4 calcium. Short transient receptor potential channel 4 (Mus musculus), Q9QUQ5. DAMGO EC20, Fluo-4 Ca2+ flux; active compounds read high. B-score at 10 µM. 0.42% of 310,000 active;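 active = B-score of calcium response area above 5 SD of library B-scores, with initial fluorescence ratio within 5 SD of library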;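 note: B-score of integrated fluorescence ratio over time as area under calcium response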
TRPC6 activator: mouse TRPC6 channel activators, primary screen, cell-based, HEK293, membrane potential dye; 0.13% of 310,000 active; HEK293-TRPC6 membrane potential dye fluorescence; active compounds read high; AID 2550, 2010; B-score at 10 µM; Short transient receptor potential channel 6 (Mus musculus), Q61143;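 active = B-score of the integrated fluorescence ratio above library mean plus 3 SD, and starting fluorescence ratio within library mean plus 5 SD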;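 note: higher score means more depolarization so channel activation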
TRPC4 spec 2: mouse TRPC4 off-target activity of TRPC6 inhibitors, second screen. shares compounds with TRPC6 inhibitor. HEK293 TRPC4/MOR, membrane potential dye fluorescence; channel activated by saturating DAMGO dose. inhibition, % at 10 µM. 42% of 920 active. AID 2776;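 active = compounds whose fluorescence signal differed from control wells by over 3 SD, either direction, in both duplicate plates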
TRPC4 spec: mouse TRPC4 modulation by TRPC6 hits, confirmation, selectivity assay for TRPC6 inhibitor project, cell-based, HEK293 TRPC4/mu-opioid, membrane potential dye | activity change, negative = inhibition, % at 10 µM | 61% of 920 active | shares compounds with TRPC6 inhibitor | membrane potential fluorescence;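 active = rise or fall in signal beyond 3 SD of buffer-only wells in both replicate plates, either sign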;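 note: integrated kinetic ratio of fluorescence range over baseline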
HEK293 MPD ctr 2-1: nonspecific membrane potential effects, parental HEK293, confirmation, counter-screen for TRPC6 inhibitor project, cell-based, second counter screen; shares compounds with TRPC6 inhibitor; parental HEK293 membrane potential dye fluorescence; maximal acetylcholine challenge after compound addition; signal change vs control, % at 10 µM; 31% of 920 active; AID 2779, 2010;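 active = membrane potential signal moving either way by over 3 SD of the maximum-effect control, in both duplicate plates, meaning non-specific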
HEK293 MPD ctr-1: membrane potential modulation in parental HEK293, confirmation, counter-screen for TRPC6 inhibitor project, cell-based; 60% of 920 active; membrane potential signal change, % at 10 µM; shares compounds with TRPC6 inhibitor; parental HEK293 membrane potential dye fluorescence; AID 2780, 2010;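 active = membrane potential signal shifting up or down by more than 3 SD of buffer-only wells, on both duplicate plates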
HEK293 MPD ctr-2: parental HEK293 membrane potential modulation, confirmation, counter-screen for TRPC6 modulator project, cell-based; shares compounds with TRPC6 inhibitor; membrane potential dye fluorescence; membrane potential signal change, % at 10 µM; 51% of 2,400 active; AID 488924, 2010;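 active = membrane potential signal moves up or down beyond 5 SD from buffer-only wells, on both duplicate plates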
HEK293 MPD ctr 2-2: parental HEK293 nonspecific activity of TRPC6 modulators, second screen. shares compounds with TRPC6 inhibitor. membrane potential dye fluorescence; after compound, maximal acetylcholine stimulation. inhibition, % at 10 µM. 14% of 2,400 active. AID 488926;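 active = membrane potential signal drops by more than 5 SD from the mean control signal, in both duplicate plates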;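 note: plate controls were acetylcholine ECmax control wells for no effect and buffer only wells for full effect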
TRPC4/MOR mod: TRPC4 modulation by TRPC6 hit compounds, confirmation, selectivity assay for TRPC6 modulator project, cell-based, HEK293 TRPC4/mu-opioid, membrane potential dye, mouse; shares compounds with TRPC6 inhibitor; membrane potential fluorescence; 69% of 2,400 active; percent change from control (negative = decrease, positive = increase), % at 10 µM;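 active = membrane potential signal moved up or down beyond 5 SD of buffer control wells, in both duplicate plates, actives on both sides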;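 note: plate controls were assay buffer wells for no effect and DAMGO maximal-effect wells for full effect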
TRPC4 ctr inh 2: second check of whether TRPC6 modulators also affect mouse TRPC4 | shares compounds with TRPC6 inhibitor | HEK293 TRPC4/mu-opioid, membrane potential dye fluorescence; stimulated with maximal-effect DAMGO | inhibition, % at 10 µM | 55% of 2,400 active | AID 488928;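 active = drop in membrane potential signal beyond 5 SD of the control wells in both duplicate plates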;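 note: TRPC4 counter screen for TRPC6 hits run under conditions tuned for TRPC6 not TRPC4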
TRPC6 inh conf: mouse TRPC6 channel inhibitors, confirmation, HEK293 cells, membrane potential dye, duplicate; inhibition, % at 10 µM; ACh-evoked depolarization; 43% of 3,300 active; shares compounds with TRPC6 inhibitor;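 active = fluorescence ratio falls more than 5 SD below the full-stimulation control mean, in both duplicate runs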;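 note: integrated fluorescence ratio of peak minus minimum over baseline after agonist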
TRPC6 act conf: mouse TRPC6 channel activators, confirmation, HEK293 cells, membrane potential dye, duplicate; shares compounds with TRPC6 inhibitor; activation, % at 10 µM; HEK293-TRPC6 membrane potential dye fluorescence, FDSS; 11% of 2,800 active;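 active = ratio signal rise beyond 5 SD above unstimulated control wells' mean, seen in both duplicate runs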;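 note: plate controls were buffer EC0 wells for no effect and acetylcholine ECmax response for full effect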
* = called active by the depositor; i = inactive; nt = not tested or not shown; + = active, no number.

SMILES	TRPC4 block	TRPC6 inhibitor	TRPC4 agonist	TRPC4 potent	TRPC6 activator	HEK293 MPD ctr-2	HEK293 MPD ctr 2-2	TRPC4/MOR mod	TRPC4 ctr inh 2	TRPC6 inh conf	TRPC6 act conf	others
CCC(C)(C)n1nnnc1C(c1ccc2ncccc2c1)N1CCCCCC1 (centres undefined)	i	-5.1*	i	i	i	i	i	28%*	33%*	i	nt
CN(C)c1ccc(N=Nc2ccccc2C(=O)OCC(=O)NCC2CCCCC2)cc1	i	i	i	i	i	nt	nt	nt	nt	nt	nt
Cc1cc(N2CCOCC2)nc2ccc(NC(=S)N3CCCCC3C)cc12 (centres undefined)	i	i	i	i	i	nt	nt	nt	nt	nt	nt
COc1cc([N+](=O)[O-])ccc1-c1ccc(/C=N\n2cnnc2)o1	i	-9.3*	i	i	i	i	i	-61%*	39%*	i	i
Cc1[nH]c2ccc(C(=O)NCCCN(C)C3CCCCC3)cc2c1C	i	i	i	i	i	nt	nt	nt	nt	nt	nt
O=C(OCCN1CCCCC1)c1ccccc1Br	i	i	i	i	i	nt	nt	nt	nt	nt	nt
CCN1C(=O)/C(=C/c2ccc(N3CCCC3)cc2)NC1=S	i	i	i	i	30*	359%*	i	235%*	i	i	44%*
N#C/C(=C\c1ccccc1)C(=O)Nc1nncs1	i	i	i	i	i	nt	nt	nt	nt	nt	nt
CN(C)c1ccc(C(C(=O)NCC2CCCO2)N(Cc2ccccc2)C(=O)c2snc(C(N)=O)c2N)cc1 (centres undefined)	i	i	i	i	i	nt	nt	nt	nt	nt	nt
Cc1ccc(-n2ncc(C(=O)N3CCN(C(=O)c4ccco4)CC3)c2-n2cccc2)cc1	i	-5.3*	i	i	i	i	i	9.0%*	i	59%*	nt
CCOc1ccc(N(C(=O)CNC(=O)c2ccco2)C(C(=O)NCC2CCCO2)c2ccccc2)cc1 (centres undefined)	i	i	i	i	i	nt	nt	nt	nt	nt	nt
CCN(CC)CCCN(C(=O)c1ccc(F)cc1)c1nc(-c2ccc(OC)cc2)cs1	i	-6.7*	i	i	i	nt	nt	nt	nt	73%*	i	TRPC4 spec 2=33%*;TRPC4 spec=i;HEK293 MPD ctr 2-1=i;HEK293 MPD ctr-1=i
CC(C)C1Cc2c(sc3ncnc(NN)c23)CO1 (centres undefined)	i	i	i	i	i	nt	nt	nt	nt	nt	nt
CCN1CCc2c(C#N)c(NCc3ccccc3)nc(N(CC)CC)c2C1	i	-7.2*	i	i	i	nt	nt	nt	nt	i	i	TRPC4 spec 2=66%*;TRPC4 spec=-10%*;HEK293 MPD ctr 2-1=i;HEK293 MPD ctr-1=i
Cc1cc(/C=C2/SC(=O)N(CC(=O)N3CCOCC3)C2=O)c(C)n1-c1ccccc1F	i	i	i	i	i	nt	nt	nt	nt	nt	nt
Cn1c(=O)c2c(nc(SCCN3CCCCC3)n2Cc2ccccc2)n(C)c1=O	i	-9.2*	i	33*	i	nt	nt	nt	nt	i	i	TRPC4 spec 2=42%*;TRPC4 spec=22%*;HEK293 MPD ctr 2-1=i;HEK293 MPD ctr-1=-392%*
CN(C)C(=O)N1CCCC(C(=O)NCc2ccccc2Cl)C1 (centres undefined)	i	-5.3*	i	i	i	i	i	i	i	i	i
CCOc1ccc(CCNC(=O)C2CCCN(c3nnc(-n4cccc4)s3)C2)cc1OCC (centres undefined)	i	-5.5*	i	i	i	i	i	i	i	i	i
Cc1cc(OCC(=O)O/N=C(\N)Cc2cccs2)ccc1Br	i	-9.8*	i	i	i	nt	nt	nt	nt	i	i	TRPC4 spec 2=i;TRPC4 spec=i;HEK293 MPD ctr 2-1=i;HEK293 MPD ctr-1=i
NC(N)=Nc1nc(-c2ccccc2)c2ccccc2n1	i	-5.4*	i	i	i	-174%*	i	-30%*	33%*	i	i
O=C(CC(c1ccccc1O)N1CCCCC1)N1CCCCC1 (centres undefined)	i	-9.7*	i	i	i	nt	nt	nt	nt	63%*	nt	TRPC4 spec 2=i;TRPC4 spec=3.6%*;HEK293 MPD ctr 2-1=i;HEK293 MPD ctr-1=4.8%*
O=C(/C=C/c1cccc([N+](=O)[O-])c1)N1CCN(Cc2ccc3c(c2)OCO3)CC1	i	i	i	i	i	nt	nt	nt	nt	nt	nt
CN(C)CCN(C(=O)c1cccs1)c1nc2cc3c(cc2s1)OCCO3	i	-8*	i	i	i	nt	nt	nt	nt	96%*	i	TRPC4 spec 2=44%*;TRPC4 spec=-18%*;HEK293 MPD ctr 2-1=i;HEK293 MPD ctr-1=-230%*
CSc1cccc(NC(=O)CN(Cc2ccc(Cl)cc2)S(C)(=O)=O)c1	i	i	i	i	i	nt	nt	nt	nt	nt	nt
CCNc1cc2n(c(=O)n1)CCc1cc(OC)c(OC)cc1-2	i	i	i	i	i	nt	nt	nt	nt	nt	nt
O=C(CCc1nc2ccccc2c(=O)[nH]1)NNC(=O)COc1ccc(Br)cc1	i	i	i	i	i	nt	nt	nt	nt	nt	nt
